Measurements: article PMC12782866 (Biomolecules & Therapeutics, 2025)
“Also recorded” adds a separate entry of the source.

Columns and labels:
hERG channel = hERG channel (Homo sapiens, UniProt Q12809); assay: hERG channel inhibition, in vitro; format: biochemical; conditions: read-out: hERG IC50
[1] = Comparative 14-day repeated-dose toxicity study with BAY964; format: in vivo, male ICR mice; conditions: for exposure multiple: reference not defined
Outline: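 Male ICR mice were dosed orally once daily for 14 days under GLP. Prodrug arm: 30, 100 or 300 mg/kg in 0.1% kolliphor EL (vehicle n=6; dose groups 6 main + 3 TK). Comparator arm: 30-1000 mg/kg, with 30 mg/kg given only as single-dose TK. Endpoints were clinical signs, body weight, food/water intake, haematology, serum chemistry, organ weights and H&E histopathology. TK was sampled on days 1 and 14.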

hERG channel, sequence (Q12809 whole entry): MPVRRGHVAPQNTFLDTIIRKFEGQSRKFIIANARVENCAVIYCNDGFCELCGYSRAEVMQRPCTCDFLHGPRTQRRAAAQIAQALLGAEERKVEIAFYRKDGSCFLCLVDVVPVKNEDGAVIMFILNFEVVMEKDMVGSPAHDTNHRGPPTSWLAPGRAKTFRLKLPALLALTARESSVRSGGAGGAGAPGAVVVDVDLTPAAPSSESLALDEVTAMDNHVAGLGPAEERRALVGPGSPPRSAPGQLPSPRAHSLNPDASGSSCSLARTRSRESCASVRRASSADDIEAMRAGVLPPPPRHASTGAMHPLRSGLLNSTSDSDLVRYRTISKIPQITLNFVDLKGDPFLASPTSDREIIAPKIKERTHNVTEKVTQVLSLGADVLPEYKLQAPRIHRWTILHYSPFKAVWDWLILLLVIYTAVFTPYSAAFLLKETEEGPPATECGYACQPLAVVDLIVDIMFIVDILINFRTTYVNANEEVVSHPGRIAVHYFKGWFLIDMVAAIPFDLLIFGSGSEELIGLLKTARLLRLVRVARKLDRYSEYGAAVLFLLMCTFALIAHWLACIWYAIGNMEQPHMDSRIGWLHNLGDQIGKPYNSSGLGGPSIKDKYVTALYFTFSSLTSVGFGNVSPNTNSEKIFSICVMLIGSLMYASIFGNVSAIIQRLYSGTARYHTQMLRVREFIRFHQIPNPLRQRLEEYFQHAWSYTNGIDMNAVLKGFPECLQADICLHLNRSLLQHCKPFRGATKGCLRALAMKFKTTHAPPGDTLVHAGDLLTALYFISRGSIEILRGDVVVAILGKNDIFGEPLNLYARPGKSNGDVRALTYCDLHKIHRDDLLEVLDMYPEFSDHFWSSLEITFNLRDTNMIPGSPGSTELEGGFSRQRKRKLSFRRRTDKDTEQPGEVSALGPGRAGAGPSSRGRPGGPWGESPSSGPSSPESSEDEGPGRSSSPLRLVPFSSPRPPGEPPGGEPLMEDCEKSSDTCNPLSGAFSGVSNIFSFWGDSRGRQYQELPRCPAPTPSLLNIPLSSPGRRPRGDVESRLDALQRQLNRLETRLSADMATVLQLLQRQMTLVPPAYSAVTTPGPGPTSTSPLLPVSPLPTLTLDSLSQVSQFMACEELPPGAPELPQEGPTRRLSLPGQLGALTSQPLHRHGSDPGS

For `C[C@@H](CO)NC(=O)c1cc(-c2ccc(Cl)cc2)nn(-c2cnn(C)c2)c1=O` [BAY964], the IC50 (hERG channel) was over 10 µM, the toxicological findings ([1]; 100 mg/kg, 14 days) was “MCHC ↓, TG ↓, liver, spleen” and the exposure multiple ([1]; 100 mg/kg) was 1.9 ×. The toxicological findings ([1]; 300 mg/kg, 14 days) was “liver, spleen; hematological changes”, the exposure multiple ([1]; 300 mg/kg) was 3.6 × and the toxicological findings ([1]; 1000 mg/kg, 14 days) was “gastrointestinal, liver, spleen, kidney lesions”. For the same compound, the exposure multiple ([1]; 1000 mg/kg) was 7.0 × and the Target organ ([1]; 100-1000 mg/kg, 14 days) was “liver, spleen, gastrointestinal tract, and kidney; also recorded: Liver, spleen, GI tract, kidney”.
